Values belong to the compound of their own block, whether it stands above or below them. Active and inactive are the calls of the source. The calls are words filed in the database; no cut-off is given here.
Tests used:
RAW264.7 [1] = assay: Antiinflammatory activity in mouse RAW264.7 cells assessed as inhibition of LPS-induced nitric oxide release at 10 uM treated 2 hrs before LPS challenge measured after 48 hrs by Griess assay relative to control; assay type: functional
RAW264.7 [2] = assay: Antiinflammatory activity in mouse RAW264.7 cells assessed as inhibition of LPS-induced TNF-alpha release at 10 uM treated 2 hrs before LPS challenge measured after 6 hrs by ELISA (reference value: 5.9 +/- 0.5 pg/ml); assay type: functional
RAW264.7 [3] = assay: Antiinflammatory activity in mouse RAW264.7 cells assessed as inhibition of LPS-induced TNF-alpha release at 10 uM treated 2 hrs before LPS challenge measured after 24 hrs by ELISA (reference value: 38.3 +/- 3.3 pg/ml); assay type: functional
RAW264.7 [4] = assay: Antiinflammatory activity in mouse RAW264.7 cells assessed as inhibition of LPS-induced IL-6 release at 10 uM treated 2 hrs before LPS challenge measured after 24 hrs by ELISA (reference value: 45.1 +/- 5.6 pg/ml); assay type: functional
RAW264.7 [5] = assay: Antiinflammatory activity in mouse RAW264.7 cells assessed as inhibition of LPS-induced IL-6 release at 10 uM treated 2 hrs before LPS challenge measured after 6 hrs by ELISA (reference value: 7.2 +/- 0.9 pg/ml); assay type: functional
RAW264.7 [6] = assay: Antiinflammatory activity in mouse RAW264.7 cells assessed as inhibition of LPS-induced IL-6 release at 10 uM treated 2 hrs before LPS challenge measured by ELISA; assay type: functional, cell-based; conditions: TDE = time-dependent effect
RAW264.7 [7] = assay: Antiinflammatory activity in mouse RAW264.7 cells assessed as inhibition of LPS-induced IL-6 release at 10 uM treated 2 hrs before LPS challenge measured after 12 hrs by ELISA (reference value: 13.9 +/- 2.6 pg/ml); assay type: functional
RAW264.7 [8] = assay: Antiinflammatory activity in mouse RAW264.7 cells assessed as inhibition of LPS-induced TNF-alpha release at 10 uM treated 2 hrs before LPS challenge measured by ELISA; assay type: functional, cell-based; conditions: TDE = time-dependent effect
[9] = Cytotoxicity against mouse RAW264.7 cells assessed as cell viability at 10 uM after 48 hrs by MTT assay relative to control; assay type: cell-based; conditions: read-out: Activity
Summary of the method: (§1)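 MTT assay. RAW264.7 cells at 4 × 10^3 cells/well, cultured 16 h, then exposed to compounds diluted in DMEM for 48 h. MTT (0.5 mg/mL) added for 4 h, formazan dissolved in DMSO, OD570 read. Viability = compound OD570/blank OD570 × 100%, with the medium-only blank set as 100%. Three independent experiments.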

RAW264.7 [10] = assay: Antiinflammatory activity in mouse RAW264.7 cells assessed as inhibition of LPS-induced TNF-alpha release at 10 uM treated 2 hrs before LPS challenge measured after 12 hrs by ELISA (reference value: 11.8 +/- 1.2 pg/ml); assay type: functional
[11] = molecular target: T1, Peroxisome proliferator-activated receptor gamma (Mus musculus) (UniProt P37238); assay: Inhibition of PPARgamma in mouse RAW264.7 cells assessed as inhibition of LPS-induced JNK phosphorylation at 10 uM after 4 hrs by Western blot analysis in presence of PPARgamma antagonist GW9662; assay type: cell-based
T1 sequence (whole entry): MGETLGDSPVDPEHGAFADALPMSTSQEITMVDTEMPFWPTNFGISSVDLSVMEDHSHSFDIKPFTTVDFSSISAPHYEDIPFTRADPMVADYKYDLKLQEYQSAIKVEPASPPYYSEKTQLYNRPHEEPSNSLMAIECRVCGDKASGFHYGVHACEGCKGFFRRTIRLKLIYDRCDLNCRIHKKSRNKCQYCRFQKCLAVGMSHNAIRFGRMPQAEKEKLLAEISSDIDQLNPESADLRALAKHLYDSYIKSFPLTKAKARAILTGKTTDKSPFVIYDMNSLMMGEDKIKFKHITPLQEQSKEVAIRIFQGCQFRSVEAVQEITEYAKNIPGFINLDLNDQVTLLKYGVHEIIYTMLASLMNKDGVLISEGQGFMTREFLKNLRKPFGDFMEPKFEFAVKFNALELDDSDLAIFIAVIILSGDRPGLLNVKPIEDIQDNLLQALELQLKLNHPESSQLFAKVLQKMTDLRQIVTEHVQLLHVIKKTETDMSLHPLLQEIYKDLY
Summary of the method: (§2)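 RAW264.7 cells at 2 × 10^6 per well, cultured 18 h, then given fresh medium with compounds plus 500 ng/mL LPS for 4 h, with GW9662 at 5 where included. Lysates clarified at 14,000 × g, protein by BCA, equal loads on SDS-PAGE. Blots blocked in 5% milk/TBST, primary antibodies 1:1000 overnight, secondary 1:1000 90 min, ECL detection. Means ± SD (n = 3).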

[12] = molecular target: T1, Peroxisome proliferator-activated receptor gamma (Mus musculus); assay: Inhibition of PPARgamma in mouse RAW264.7 cells assessed as inhibition of LPS-induced NF-kappaB 65 phosphorylation at 10 uM after 4 hrs by Western blot analysis in presence of PPARgamma antagonist GW9662; assay type: cell-based; summary of the method: as §2
[13] = molecular target: T1, Peroxisome proliferator-activated receptor gamma (Mus musculus); assay: Inhibition of PPARgamma in mouse RAW264.7 cells assessed as inhibition of LPS-induced NF-kappaB 65 phosphorylation at 10 uM after 4 hrs by Western blot analysis; assay type: cell-based; summary of the method: as §2
[14] = molecular target: T1, Peroxisome proliferator-activated receptor gamma (Mus musculus); assay: Inhibition of PPARgamma in mouse RAW264.7 cells assessed as inhibition of LPS-induced ERK1/2 phosphorylation at 10 uM after 4 hrs by Western blot analysis; assay type: cell-based; summary of the method: as §2
[15] = molecular target: T1, Peroxisome proliferator-activated receptor gamma (Mus musculus); assay: Inhibition of PPARgamma in mouse RAW264.7 cells assessed as inhibition of LPS-induced p38 MAPK phosphorylation at 10 uM after 4 hrs by Western blot analysis; assay type: cell-based; summary of the method: as §2
[16] = molecular target: T1, Peroxisome proliferator-activated receptor gamma (Mus musculus); assay: Inhibition of PPARgamma in mouse RAW264.7 cells assessed as inhibition of LPS-induced IkappaBalpha phosphorylation at 10 uM after 4 hrs by Western blot analysis; assay type: cell-based; summary of the method: as §2
[17] = molecular target: T1, Peroxisome proliferator-activated receptor gamma (Mus musculus); assay: Inhibition of PPARgamma in mouse RAW264.7 cells assessed as inhibition of LPS-induced p38 MAPK phosphorylation at 10 uM after 4 hrs by Western blot analysis in presence of PPARgamma antagonist GW9662; assay type: cell-based; summary of the method: as §2
[18] = molecular target: T1, Peroxisome proliferator-activated receptor gamma (Mus musculus); assay: Inhibition of PPARgamma in mouse RAW264.7 cells assessed as inhibition of LPS-induced ERK1/2 phosphorylation at 10 uM after 4 hrs by Western blot analysis in presence of PPARgamma antagonist GW9662; assay type: cell-based; summary of the method: as §2
[19] = molecular target: T1, Peroxisome proliferator-activated receptor gamma (Mus musculus); assay: Inhibition of PPARgamma in mouse RAW264.7 cells assessed as inhibition of LPS-induced JNK phosphorylation at 10 uM after 4 hrs by Western blot analysis; assay type: cell-based; summary of the method: as §2
[20] = molecular target: T1, Peroxisome proliferator-activated receptor gamma (Mus musculus); assay: Inhibition of PPARgamma in mouse RAW264.7 cells assessed as inhibition of LPS-induced IkappaBalpha phosphorylation at 10 uM after 4 hrs by Western blot analysis in presence of PPARgamma antagonist GW9662; assay type: cell-based; summary of the method: as §2
[21] = Cytotoxicity against mouse RAW264.7 cells assessed as cell viability at 5 uM after 48 hrs by MTT assay relative to control; assay type: cell-based; conditions: read-out: Activity; summary of the method: as §1

Compound: CCOc1cc(/C=C2\SC(=O)NC2=O)ccc1OCc1nc(C)c(C)nc1C
inhibition at 10 µM (RAW264.7 [1]): 30.7%

Compound: CCOc1cc(/C=C2\OC(=O)C(Br)=C2Br)ccc1OCc1ccccn1
inhibition at 10 µM (RAW264.7 [1]): 42.2%

Compound: COc1cc(/C=C2\OC(=O)C(Cl)=C2Cl)ccc1OCc1ccccn1
inhibition at 10 µM (RAW264.7 [1]): 36.4%

Compound: Cc1nc(C)c(COc2ccc(/C=C3\OC(=O)C(Br)=C3Br)cc2)nc1C
inhibition at 10 µM (RAW264.7 [1]): 30.1%

Compound: O=C1O/C(=C\c2ccc(OCCc3ccccn3)cc2)C(Br)=C1Br
inhibition at 10 µM (RAW264.7 [1]): 38%

Compound: CCc1ccc(CCOc2ccc(/C=C3\OC(=O)C(Br)=C3Br)cc2)nc1
inhibition at 10 µM (RAW264.7 [1]): 43.6%

Compound: COc1cc(/C=C2\OC(=O)C(Br)=C2Br)ccc1OCc1nc(C)c(C)nc1C
inhibition at 10 µM (RAW264.7 [1]): 37.2%

Compound: COc1ccc2c(c1)c(CC(=O)O)c(C)n2C(=O)c1ccc(Cl)cc1 [INDOMETHACIN]
Activity (RAW264.7 [2]): 366.5 pg/mL
Activity (RAW264.7 [3]): 1242 pg/mL
Activity (RAW264.7 [4]): 7645.9 pg/mL
Activity (RAW264.7 [5]): 2313.5 pg/mL
inhibition (RAW264.7 [6]): tde
Activity (RAW264.7 [7]): 2989.6 pg/mL
inhibition (RAW264.7 [8]): tde
viability at 48 h, 10 µM [9]: 101%
inhibition at 10 µM (RAW264.7 [1]): 31.3%
Activity (RAW264.7 [10]): 612.6 pg/mL

Compound: O=C1O/C(=C\c2ccc(OCc3ccccn3)cc2)C(Br)=C1Br
inhibition at 10 µM (RAW264.7 [1]): 29.2%

Compound: Cc1nc(C)c(COc2ccc(/C=C3\SC(=O)NC3=O)cc2)nc1C
inhibition at 10 µM (RAW264.7 [1]): 19.3%

inhibition [11]: inactive
inhibition [12]: inactive
inhibition [13]: Active
inhibition [14]: Active
inhibition [15]: Active
inhibition [16]: Active
inhibition [17]: inactive
inhibition [18]: inactive
inhibition [19]: Active
inhibition [20]: inactive
Compound: CCOc1cc(/C=C2\OC(=O)C(Br)=C2Br)ccc1OCCc1ccc(CC)cn1
Activity (RAW264.7 [2]): 323.8 pg/mL
Activity (RAW264.7 [3]): 1044.2 pg/mL
Activity (RAW264.7 [4]): 2360.2 pg/mL
Activity (RAW264.7 [5]): 598.1 pg/mL
inhibition (RAW264.7 [6]): tde
Activity (RAW264.7 [7]): 902.2 pg/mL
inhibition (RAW264.7 [8]): tde
viability at 48 h, 10 µM [9]: 93.1%
inhibition at 10 µM (RAW264.7 [1]): 80.1%
Activity (RAW264.7 [10]): 519.8 pg/mL

Compound: CCOc1cc(/C=C2\OC(=O)C(Br)=C2Br)ccc1OCCc1ccccn1
inhibition at 10 µM (RAW264.7 [1]): 62.9%

Compound: COc1cc(/C=C2\OC(=O)C(Br)=C2Br)ccc1OCc1ccccn1
inhibition at 10 µM (RAW264.7 [1]): 33.9%

Compound: O=C1O/C(=C\c2ccc(OCc3ccccn3)cc2)C(Cl)=C1Cl
inhibition at 10 µM (RAW264.7 [1]): 16.3%

Compound: COc1cc(/C=C2\OC(=O)C(Cl)=C2Cl)ccc1OCCc1ccccn1
inhibition at 10 µM (RAW264.7 [1]): 38.9%

Compound: O=C1O/C(=C\c2ccc(OCCc3ccccn3)cc2)C(Cl)=C1Cl
inhibition at 10 µM (RAW264.7 [1]): 20.2%

Compound: CN(CCOc1ccc(CC2SC(=O)NC2=O)cc1)c1ccccn1 (stereo unspecified) [ROSIGLITAZONE]
Activity (RAW264.7 [2]): 416.9 pg/mL
Activity (RAW264.7 [3]): 1293.8 pg/mL
Activity (RAW264.7 [4]): 8388.6 pg/mL
Activity (RAW264.7 [5]): 2783.9 pg/mL
inhibition (RAW264.7 [6]): tde
Activity (RAW264.7 [7]): 3477.9 pg/mL
inhibition (RAW264.7 [8]): tde
viability at 48 h, 10 µM [9]: 99.7%
inhibition at 10 µM (RAW264.7 [1]): 16.7%
Activity (RAW264.7 [10]): 631.3 pg/mL

Compound: CCOc1cc(/C=C2\OC(=O)C(Cl)=C2Cl)ccc1OCc1ccccn1
inhibition at 10 µM (RAW264.7 [1]): 36.8%

Compound: O=C(Nc1ccccc1)c1cc([N+](=O)[O-])ccc1Cl
viability at 48 h, 5 µM [21]: 101%

inhibition [11]: inactive
inhibition [12]: inactive
inhibition [13]: Active
inhibition [14]: Active
inhibition [15]: Active
inhibition [16]: Active
inhibition [17]: inactive
inhibition [18]: inactive
inhibition [19]: Active
inhibition [20]: inactive
Compound: CCc1ccc(CCOc2ccc(/C=C3\OC(=O)C(Br)=C3Br)cc2OC)nc1
Activity (RAW264.7 [2]): 347.1 pg/mL
Activity (RAW264.7 [3]): 1110.5 pg/mL
Activity (RAW264.7 [4]): 6360 pg/mL
Activity (RAW264.7 [5]): 1705.9 pg/mL
inhibition (RAW264.7 [6]): tde
Activity (RAW264.7 [7]): 2528.4 pg/mL
inhibition (RAW264.7 [8]): tde
viability at 48 h, 10 µM [9]: 98.1%
inhibition at 10 µM (RAW264.7 [1]): 75.8%
Activity (RAW264.7 [10]): 575.6 pg/mL

Compound: COc1cc(/C=C2\SC(=O)NC2=O)ccc1OCc1nc(C)c(C)nc1C
inhibition at 10 µM (RAW264.7 [1]): 24.9%

Compound: CCc1ccc(CCOc2ccc(/C=C3\OC(=O)C(Cl)=C3Cl)cc2)nc1
inhibition at 10 µM (RAW264.7 [1]): 40.8%

Compound: Cc1nc(C)c(COc2cccc(/C=C3\SC(=O)NC3=O)c2)nc1C
inhibition at 10 µM (RAW264.7 [1]): 23.5%

Compound: COc1cc(/C=C2\OC(=O)C(Br)=C2Br)ccc1OCCc1ccccn1
inhibition at 10 µM (RAW264.7 [1]): 54.7%

Compound: CCOc1cc(/C=C2\OC(=O)C(Cl)=C2Cl)ccc1OCCc1ccccn1
inhibition at 10 µM (RAW264.7 [1]): 50.4%

— ChEMBL document CHEMBL3102723, “Design, synthesis and anti-inflammatory evaluation of novel 5-benzylidene-3,4-dihalo-furan-2-one derivatives” (Eur J Med Chem, 2014)
